Measured values: ChEMBL document CHEMBL4118152, “Discovery of Potent and Selective Periphery-Restricted Quinazoline Inhibitors of the Cyclic Nucleotide Phosphodiesterase PDE1” (J Med Chem, 2018)

Legend:
[1] = biological target: Cysteinyl leukotriene receptor 1 (Homo sapiens) (UniProt Q9Y271); assay: Inhibition of human leukotriene D4 receptor at 10 uM relative to control
[2] = Fraction unbound in Wistar Hannover rat plasma at 1 mg/kg, sc measured at 1 hr post dose by LC-MS/MS analysis; assay type: ADME, organism-based; conditions: in vivo
[3] = species: Homo sapiens; assay: Inhibition of human 5-HT2 receptor at 10 uM relative to control
[4] = Fraction unbound in Wistar Hannover rat plasma at 1 mg/kg, sc measured at 4 hrs post dose by LC-MS/MS analysis; assay type: ADME, organism-based; conditions: in vivo
[5] = species: Homo sapiens; assay: Selectivity ratio of IC50 for full length recombinant human PDE8B to IC50 for full length recombinant human PDE1A
Method in brief: (§1)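 IC50s were measured against recombinant PDEs, all human except PDE6A (bovine). Each enzyme was given its appropriate cAMP or cGMP substrate at below 1/3 of its Km. IC50s are the mean of n = 3 or more. The selectivity ratio is the IC50 for the other PDE divided by the IC50 for PDE1B1 or PDE1A.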

[6] = biological target: 5-hydroxytryptamine receptor 1A (Homo sapiens) (UniProt P08908); assay: Inhibition of human 5-HT1A receptor at 10 uM relative to control
[7] = biological target: Dual 3',5'-cyclic-AMP and -GMP phosphodiesterase 11A (Homo sapiens, UniProt Q9HCR9); assay: Inhibition of full length recombinant human PDE11A4 using 3',5'-[3H]cGMP as substrate after 30 mins by scintillation proximity assay
Method in brief: (§2)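 Enzymes were human except PDE6A, which was bovine. Each was assayed with cAMP or cGMP substrate, as appropriate to the enzyme, at concentrations below 1/3 of Km. IC50 values are mean ± SEM from n = 3 or more.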

[8] = Ratio of drug uptake in cerebrospinal fluid to fraction unbound in plasma in Wistar Hannover rat at 1 mg/kg, sc measured at 0.5 hrs post dose by LC-MS/MS analysis; assay type: ADME, organism-based, CSF/Plasma; conditions: in vivo
[9] = biological target: Rod cGMP-specific 3',5'-cyclic phosphodiesterase subunit alpha (Bos taurus, UniProt P11541); assay: Inhibition of bovine retina PDE6A using 3',5'-[3H]cGMP as substrate after 30 mins by scintillation proximity assay; method in brief: as §2
[10] = biological target: Somatostatin receptor type 4 (Homo sapiens) (UniProt P31391); assay: Inhibition of human Somatostatin 4 receptor at 10 uM relative to control
[11] = species: Homo sapiens; assay: Selectivity ratio of IC50 for full length recombinant human PDE11A4 to IC50 for full length recombinant human PDE1B1; method in brief: as §1
[12] = biological target: Caspase-3 (Homo sapiens) (UniProt P42574); assay: Inhibition of recombinant human Caspase-3 using benzyloxycarbonyl- Asp-Glu-Val-Asp-AFC as substrate at 10 uM after 60 mins by fluorimetric method relative to control
[13] = biological target: Glutamate receptor ionotropic, kainate (Rattus norvegicus) (UniProt P22756+Q01812+P42260+P42264+Q63273); assay: Inhibition of rat brain Glutamate receptor, ionotropic kainate assessed as [3H]kainic acid uptake at 10 uM after 60 mins by scintillation counting analysis relative to control
[14] = biological target: Sodium-dependent dopamine transporter (Homo sapiens) (UniProt Q01959); assay: Inhibition of dopamine transporter (unknown origin) at 10 uM relative to control
[15] = biological target: Muscarinic acetylcholine receptor M2 (Homo sapiens) (UniProt P08172); assay: Inhibition of human muscarinic M2 receptor at 10 uM relative to control
[16] = biological target: Prostaglandin G/H synthase 1 (Homo sapiens) (UniProt P23219); assay: Inhibition of recombinant human Cyclooxygenase 1 using arachidonic acid/ADHP as substrate at 10 uM after 3 mins by Fluorimetric method relative to control
[17] = biological target: Beta-3 adrenergic receptor (Homo sapiens) (UniProt P13945); assay: Inhibition of human beta 3 adrenergic receptor at 10 uM relative to control
[18] = biological target: MAO-A (Homo sapiens, UniProt P21397); assay: Inhibition of human MAO-A at 10 uM relative to control
[19] = species: Rattus norvegicus; assay: Displacement of [3H]CGP 39653 from rat brain Glutamate receptor ionotropic, NMDA at 10 uM after 60 mins by scintillation counting analysis relative to control
[20] = biological target: 5-hydroxytryptamine receptor 2C (Homo sapiens) (UniProt P28335); assay: Inhibition of human 5-HT2C receptor at 10 uM relative to control
[21] = species: Homo sapiens; assay: Selectivity ratio of IC50 for full length recombinant human PDE4D3 to IC50 for full length recombinant human PDE1A; method in brief: as §1
[22] = biological target: Dual specificity calcium/calmodulin-dependent 3',5'-cyclic nucleotide phosphodiesterase 1B (Homo sapiens, UniProt Q01064); assay: Inhibition of full length recombinant human PDE1B1 using 3',5'-[3H]cAMP as substrate after 30 mins by scintillation proximity assay; method in brief: as §2
[23] = Ratio of fraction unbound in Wistar Hannover rat brain to plasma at 1 mg/kg, sc measured at 1 hr post dose by LC-MS/MS analysis; assay type: ADME, organism-based; conditions: in vivo
[24] = biological target: Tyrosine-protein kinase ABL1 (Homo sapiens) (UniProt P00519); assay: Inhibition of human ABL at 10 uM relative to control
[25] = biological target: 3',5'-cyclic-AMP phosphodiesterase 7B (Homo sapiens, UniProt Q9NP56); assay: Inhibition of full length recombinant human PDE7B using 3',5'-[3H]cAMP as substrate after 30 mins by scintillation proximity assay; method in brief: as §2
[26] = biological target: D(1A) dopamine receptor (Homo sapiens) (UniProt P21728); assay: Inhibition of human dopamine D1 receptor at 10 uM relative to control
[27] = biological target: D(4) dopamine receptor (Homo sapiens) (UniProt P21917); assay: Inhibition of dopamine D4 receptor (unknown origin) at 10 uM relative to control
[28] = biological target: Mitogen-activated protein kinase 14 (Homo sapiens) (UniProt Q16539); assay: Inhibition of recombinant human p38 alpha using Ulight-CFFKNIVTPRTPPPSQGK-amide as substrate at 10 uM after 30 mins in presence of ATP by LANCE method relative to control
[29] = biological target: Beta-2 adrenergic receptor (Homo sapiens) (UniProt P07550); assay: Inhibition of human beta 2 adrenergic receptor at 10 uM relative to control
[30] = biological target: cGMP-dependent 3',5'-cyclic phosphodiesterase (Homo sapiens, UniProt O00408); assay: Inhibition of full length recombinant human PDE2A1 using 3',5'-[3H]cGMP as substrate after 30 mins by scintillation proximity assay; method in brief: as §2
[31] = biological target: Gastrin/cholecystokinin type B receptor (Homo sapiens) (UniProt P32239); assay: Inhibition of human cholecystokinin CCK2 receptor at 10 uM relative to control
[32] = biological target: CYP2D6 (Homo sapiens, UniProt P10635); assay: Inhibition of CYP2D6 (unknown origin) at 10 uM relative to control; assay type: ADME
[33] = biological target: Kappa-type opioid receptor (Homo sapiens) (UniProt P41145); assay: Inhibition of human kappa opioid receptor at 10 uM relative to control
[34] = Fraction unbound in Wistar Hannover rat brain at 1 mg/kg, sc measured at 0.5 to 4 hrs post dose by LC-MS/MS analysis; assay type: ADME, organism-based

Sequence of CYP2D6 (P10635 whole entry): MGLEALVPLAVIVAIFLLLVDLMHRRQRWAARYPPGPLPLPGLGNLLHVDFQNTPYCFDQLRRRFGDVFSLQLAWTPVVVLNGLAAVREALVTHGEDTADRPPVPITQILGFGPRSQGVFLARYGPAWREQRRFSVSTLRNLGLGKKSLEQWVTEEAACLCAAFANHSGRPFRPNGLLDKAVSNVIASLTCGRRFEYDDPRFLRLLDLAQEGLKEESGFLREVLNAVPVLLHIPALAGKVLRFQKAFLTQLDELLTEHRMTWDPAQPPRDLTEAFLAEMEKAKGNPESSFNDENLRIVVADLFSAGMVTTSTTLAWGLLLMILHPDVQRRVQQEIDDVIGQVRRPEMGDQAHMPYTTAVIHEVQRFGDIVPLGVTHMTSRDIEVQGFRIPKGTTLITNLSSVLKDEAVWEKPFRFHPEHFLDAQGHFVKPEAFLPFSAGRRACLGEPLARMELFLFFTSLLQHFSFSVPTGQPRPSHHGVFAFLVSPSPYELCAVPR
Sequence of Tyrosine-protein kinase ABL1 (Homo sapiens) (P00519 whole entry): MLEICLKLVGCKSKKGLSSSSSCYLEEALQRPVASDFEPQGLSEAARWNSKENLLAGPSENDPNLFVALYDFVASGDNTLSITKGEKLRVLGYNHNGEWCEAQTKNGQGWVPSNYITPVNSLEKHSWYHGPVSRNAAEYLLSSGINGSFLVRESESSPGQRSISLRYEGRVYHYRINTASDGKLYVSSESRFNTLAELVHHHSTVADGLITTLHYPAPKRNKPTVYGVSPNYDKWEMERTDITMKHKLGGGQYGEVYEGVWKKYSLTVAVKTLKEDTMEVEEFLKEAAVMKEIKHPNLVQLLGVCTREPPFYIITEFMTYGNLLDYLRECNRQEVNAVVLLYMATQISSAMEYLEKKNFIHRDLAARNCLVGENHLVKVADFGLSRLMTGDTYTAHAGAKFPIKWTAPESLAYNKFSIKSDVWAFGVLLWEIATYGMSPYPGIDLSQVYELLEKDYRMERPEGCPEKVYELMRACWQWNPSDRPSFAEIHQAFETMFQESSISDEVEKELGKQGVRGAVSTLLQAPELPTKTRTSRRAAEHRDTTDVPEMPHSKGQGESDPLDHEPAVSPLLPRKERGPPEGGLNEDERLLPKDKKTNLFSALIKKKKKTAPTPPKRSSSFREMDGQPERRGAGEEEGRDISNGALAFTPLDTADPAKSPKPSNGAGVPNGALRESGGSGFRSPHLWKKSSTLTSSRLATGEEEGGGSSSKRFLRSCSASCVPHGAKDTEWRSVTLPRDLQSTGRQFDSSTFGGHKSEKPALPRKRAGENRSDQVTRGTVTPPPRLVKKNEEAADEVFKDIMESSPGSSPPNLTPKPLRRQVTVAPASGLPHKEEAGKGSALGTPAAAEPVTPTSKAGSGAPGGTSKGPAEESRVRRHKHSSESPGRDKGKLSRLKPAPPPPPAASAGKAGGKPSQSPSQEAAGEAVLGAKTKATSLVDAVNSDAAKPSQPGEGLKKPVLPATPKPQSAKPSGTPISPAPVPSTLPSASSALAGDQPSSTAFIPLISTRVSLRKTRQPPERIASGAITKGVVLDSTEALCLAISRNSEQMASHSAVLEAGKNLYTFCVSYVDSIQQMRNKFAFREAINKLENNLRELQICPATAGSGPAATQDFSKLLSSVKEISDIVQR
Sequence of Cysteinyl leukotriene receptor 1 (Homo sapiens) (Q9Y271 whole entry): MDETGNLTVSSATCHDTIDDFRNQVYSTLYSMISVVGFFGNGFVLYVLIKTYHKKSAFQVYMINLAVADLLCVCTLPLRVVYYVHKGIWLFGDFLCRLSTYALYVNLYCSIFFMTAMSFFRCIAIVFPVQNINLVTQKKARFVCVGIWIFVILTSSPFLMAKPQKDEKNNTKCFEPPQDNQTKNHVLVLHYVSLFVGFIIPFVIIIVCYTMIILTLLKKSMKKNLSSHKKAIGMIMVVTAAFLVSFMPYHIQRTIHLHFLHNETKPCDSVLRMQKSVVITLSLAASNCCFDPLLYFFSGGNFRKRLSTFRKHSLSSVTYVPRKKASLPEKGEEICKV
Sequence of Rod cGMP-specific 3',5'-cyclic phosphodiesterase subunit alpha (P11541 whole entry): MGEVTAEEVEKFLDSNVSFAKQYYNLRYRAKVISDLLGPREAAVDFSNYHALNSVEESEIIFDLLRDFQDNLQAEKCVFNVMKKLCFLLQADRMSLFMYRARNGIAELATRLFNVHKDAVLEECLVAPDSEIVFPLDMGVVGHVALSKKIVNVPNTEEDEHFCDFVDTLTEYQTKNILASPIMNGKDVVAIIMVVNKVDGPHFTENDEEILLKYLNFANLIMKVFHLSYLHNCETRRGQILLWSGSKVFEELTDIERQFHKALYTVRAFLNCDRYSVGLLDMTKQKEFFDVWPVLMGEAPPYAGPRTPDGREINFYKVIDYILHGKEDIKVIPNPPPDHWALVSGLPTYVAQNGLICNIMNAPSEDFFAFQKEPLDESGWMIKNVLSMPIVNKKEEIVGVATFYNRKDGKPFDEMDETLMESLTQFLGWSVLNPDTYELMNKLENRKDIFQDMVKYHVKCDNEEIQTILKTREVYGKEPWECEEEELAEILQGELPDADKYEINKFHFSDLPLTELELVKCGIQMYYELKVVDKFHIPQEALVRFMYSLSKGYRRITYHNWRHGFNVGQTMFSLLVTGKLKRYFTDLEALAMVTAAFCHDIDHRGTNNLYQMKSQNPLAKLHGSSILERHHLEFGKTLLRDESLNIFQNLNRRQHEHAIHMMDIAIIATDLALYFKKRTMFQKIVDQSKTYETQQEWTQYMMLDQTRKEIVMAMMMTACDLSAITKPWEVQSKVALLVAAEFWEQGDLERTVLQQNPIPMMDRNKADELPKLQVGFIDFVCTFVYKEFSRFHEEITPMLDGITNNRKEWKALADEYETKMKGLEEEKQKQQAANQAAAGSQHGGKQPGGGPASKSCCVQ
Sequence of Sodium-dependent dopamine transporter (Homo sapiens) (Q01959 whole entry): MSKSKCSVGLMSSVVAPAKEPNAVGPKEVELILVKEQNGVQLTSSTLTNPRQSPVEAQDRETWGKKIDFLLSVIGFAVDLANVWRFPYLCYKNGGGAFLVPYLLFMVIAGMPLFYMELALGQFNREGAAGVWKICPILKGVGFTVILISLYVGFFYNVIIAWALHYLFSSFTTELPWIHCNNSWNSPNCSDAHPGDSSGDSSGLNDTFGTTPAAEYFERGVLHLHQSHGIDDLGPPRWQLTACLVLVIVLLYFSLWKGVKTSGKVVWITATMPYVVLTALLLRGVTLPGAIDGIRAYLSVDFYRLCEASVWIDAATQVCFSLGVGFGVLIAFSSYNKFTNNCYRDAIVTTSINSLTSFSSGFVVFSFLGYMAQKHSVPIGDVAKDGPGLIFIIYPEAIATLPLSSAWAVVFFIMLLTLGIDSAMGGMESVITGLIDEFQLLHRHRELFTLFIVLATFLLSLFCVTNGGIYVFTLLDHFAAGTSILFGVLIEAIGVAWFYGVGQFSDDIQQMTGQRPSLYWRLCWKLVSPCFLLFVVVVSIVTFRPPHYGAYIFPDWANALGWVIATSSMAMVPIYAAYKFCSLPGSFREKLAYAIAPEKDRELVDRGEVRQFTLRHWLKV
Sequence of Dual 3',5'-cyclic-AMP and -GMP phosphodiesterase 11A (Q9HCR9 whole entry): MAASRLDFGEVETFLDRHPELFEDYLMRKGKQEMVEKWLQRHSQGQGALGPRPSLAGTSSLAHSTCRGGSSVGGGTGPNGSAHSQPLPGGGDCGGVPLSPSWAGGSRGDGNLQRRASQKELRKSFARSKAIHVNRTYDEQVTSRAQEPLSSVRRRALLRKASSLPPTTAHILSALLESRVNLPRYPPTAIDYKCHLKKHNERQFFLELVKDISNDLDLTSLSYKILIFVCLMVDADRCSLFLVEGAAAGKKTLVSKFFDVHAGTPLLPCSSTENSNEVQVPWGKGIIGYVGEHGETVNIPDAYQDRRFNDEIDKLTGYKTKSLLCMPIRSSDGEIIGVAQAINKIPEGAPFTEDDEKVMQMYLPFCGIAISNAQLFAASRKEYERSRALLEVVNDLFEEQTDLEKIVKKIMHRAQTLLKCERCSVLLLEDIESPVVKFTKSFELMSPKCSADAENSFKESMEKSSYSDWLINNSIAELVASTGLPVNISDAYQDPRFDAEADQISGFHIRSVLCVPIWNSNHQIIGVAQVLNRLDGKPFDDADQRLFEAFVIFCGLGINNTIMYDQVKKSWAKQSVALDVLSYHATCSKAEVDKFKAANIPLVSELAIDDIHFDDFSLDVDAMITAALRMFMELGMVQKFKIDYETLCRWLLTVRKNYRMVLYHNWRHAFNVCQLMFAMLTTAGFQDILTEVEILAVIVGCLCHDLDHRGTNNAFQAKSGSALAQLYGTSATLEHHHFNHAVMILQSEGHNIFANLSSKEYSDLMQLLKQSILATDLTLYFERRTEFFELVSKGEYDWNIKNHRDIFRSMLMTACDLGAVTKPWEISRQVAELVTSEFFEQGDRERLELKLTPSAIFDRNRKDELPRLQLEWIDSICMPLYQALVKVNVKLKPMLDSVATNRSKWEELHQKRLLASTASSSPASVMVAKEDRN
Sequence of Gastrin/cholecystokinin type B receptor (Homo sapiens) (P32239 whole entry): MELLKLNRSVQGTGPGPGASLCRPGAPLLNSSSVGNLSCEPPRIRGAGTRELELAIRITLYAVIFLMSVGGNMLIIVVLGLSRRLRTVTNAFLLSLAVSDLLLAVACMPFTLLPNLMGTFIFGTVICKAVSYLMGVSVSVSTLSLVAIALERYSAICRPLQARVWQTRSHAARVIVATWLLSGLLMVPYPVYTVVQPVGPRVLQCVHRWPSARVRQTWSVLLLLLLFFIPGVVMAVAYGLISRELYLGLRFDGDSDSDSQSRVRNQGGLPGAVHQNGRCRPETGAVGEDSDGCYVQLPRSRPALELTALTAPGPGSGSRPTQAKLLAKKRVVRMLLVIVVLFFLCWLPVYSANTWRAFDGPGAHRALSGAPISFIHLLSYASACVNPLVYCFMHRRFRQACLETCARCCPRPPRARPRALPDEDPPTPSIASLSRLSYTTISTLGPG

Question: With `COc1ccc2c(N[C@@H](C)Cc3cc(C)[nH]n3)ncnc2c1OC` as the compound, how does the inhibition [1] read?
Answer: < 50%

Question: What about the “Cp(f)” value [2] of the same compound?
Answer: 120 nM

Question: And the inhibition [3]?
Answer: < 50%

Question: What about the “Cp(f)” value [4] of the same compound?
Answer: 7 nM

Question: And the Ratio IC50 [5]?
Answer: 369

Question: What about the inhibition [6] of the same compound?
Answer: < 50%

Question: And the IC50 [7]?
Answer: 34.7 µM

Question: What about the Ratio [8] of the same compound?
Answer: 0.12 to 0.14

Question: What about the IC50 [9] of the same compound?
Answer: > 0.142 µM

Question: What about the inhibition [10] of the same compound?
Answer: < 50%

Question: And the Ratio IC50 [11]?
Answer: 3740

Question: And the inhibition [12]?
Answer: < 50%

Question: And the inhibition [13]?
Answer: < 50%

Question: And the inhibition [14]?
Answer: < 50%

Question: And the inhibition [15]?
Answer: < 50%

Question: What about the inhibition [16] of the same compound?
Answer: < 50%

Question: And the inhibition [17]?
Answer: < 50%

Question: And the inhibition at 10 µM [18]?
Answer: < 50%

Question: What about the inhibition [19] of the same compound?
Answer: < 50%

Question: What about the inhibition [20] of the same compound?
Answer: < 50%

Question: What about the Ratio IC50 [21] of the same compound?
Answer: 626

Question: And the IC50 [22]?
Answer: 0.0091 µM

Question: And the Ratio [23]?
Answer: 0.03

Question: What about the inhibition [24] of the same compound?
Answer: < 50%

Question: What about the IC50 [25] of the same compound?
Answer: 41.3 µM

Question: What about the inhibition [26] of the same compound?
Answer: < 50%

Question: What about the inhibition [27] of the same compound?
Answer: < 50%

Question: And the inhibition [28]?
Answer: < 50%

Question: What about the inhibition [29] of the same compound?
Answer: < 50%

Question: And the IC50 [30]?
Answer: 47.6 µM

Question: What about the inhibition [31] of the same compound?
Answer: < 50%

Question: What about the inhibition at 10 µM [32] of the same compound?
Answer: < 50%

Question: What about the inhibition [33] of the same compound?
Answer: < 50%

Question: What about the fraction unbound [34] of the same compound?
Answer: 0.2
